# Assay results from different studies.
# Lines come from different studies, so protocols differ.
# Target: Serine/threonine-protein kinase pim-1 (PIM1, Homo sapiens, UniProt P11309)
SMILES,effect on,mode,method,concentration,measurement,result
Cn1c2c(c3ccc(Cl)c(Cl)c31)C(C#N)C1(CCNCC1)NC2=O (racemic),thermal stability,,DSF,10 µM,ΔTm,> 8 °C
O=C(Nc1ccc(Oc2ccc(F)cc2)cc1)N1CCc2ncccc2[C@H]1c1ccc(F)cc1,cell-free assay,,competition with immobilised ligand,1 µM,remaining binding,99%
COc1cc(/C=C/C(=O)CC(=O)/C=C/c2ccc(O)c(OC)c2)ccc1O,enzyme activity,inhibitor,,1 µM,activity vs control,46%
O=C1Nc2ccc(Cl)cc2C1=Cc1cc(Cl)c(O)c(Cl)c1,cell-free assay,,,0.5 µM,remaining signal,19.4%
O=C(Nc1cnn(-c2csc(C(=O)NC3COC3)c2)c1)Nc1ccccc1Cl,enzyme activity,inhibitor,,5 µM,remaining activity,64.6%
Cc1cc(NC(=O)c2cccc3cc(-c4cccc5[nH]nc(N)c45)ccc23)ccc1F,enzyme activity,inhibitor,,0.1 µM,activity vs control,108%
N#CCCc1ccc2c(c1)-c1[nH]c3ccc([N+](=O)[O-])cc3c1CC(=O)N2,cell-free assay,,,0.5 µM,remaining signal,93.6%
CS(=O)(=O)Nc1cccc(-c2csc(NC(=O)CSc3nc4nccnc4c(=O)n3CCc3ccccc3)n2)c1,enzyme activity,inhibitor,,10 µM,inhibition,0%
CN([C@@H]1CCc2c(CC(=O)O)c3cc(S(C)(=O)=O)ccc3n2C1)S(=O)(=O)c1ccc(F)cc1,cell-free assay,,competition with immobilised ligand,1 µM,remaining binding,100%
Oc1cccc(-c2nc(N3CCOCC3)c3oc4ncccc4c3n2)c1,enzyme activity,inhibitor,,10 µM,remaining activity,72%
O=C(NCCCC1CCCCC1)c1ccc(CNC(=O)c2cnn(-c3ccccc3)c2C(F)(F)F)cc1,cell-free assay,,competition with immobilised ligand,0.1 µM,remaining binding,100%
Cc1ncc([N+](=O)[O-])n1C(=NO)c1ccccc1C(F)(F)F,enzyme activity,inhibitor,,10 µM,inhibition,8.92%
FC(F)(F)Oc1cccc(-c2cnc3ccc(-c4ccncc4)nn23)c1,enzyme activity,inhibitor,radiometric,5 µM,activity vs control,47%
CC1=C(C#N)C(c2ccc3c(c2)c(NC(=O)c2ccccc2C)nn3C)C(C#N)=C(C)N1,cell-free assay,,competition with immobilised ligand,1 µM,remaining binding,100%
CN(C)C1CCN(CC#Cc2nn(C3CCCC3)c3nc(NCc4ccccc4)ncc23)C1 (stereo not shown),enzyme activity,inhibitor,FRET,1 µM,inhibition,2%
CNC(=O)c1cc(Oc2ccc(NC(=O)Nc3ccc(Cl)c(C(F)(F)F)c3)cc2)ccn1,enzyme activity,inhibitor,,10 µM,inhibition,5%
CO[C@H]1CC[C@H](CNc2ccc(S(=O)(=O)NC(=O)c3ccc(N4CCN(CC5=C(c6ccc(Cl)cc6)CC(C)(C)CC5)CC4)cc3Oc3cnc4[nH]ccc4c3)cc2[N+](=O)[O-])CC1,cell-free assay,,competition with immobilised ligand,1 µM,remaining binding,72%
CC(C)(C)c1nc2c(s1)c1nc(N)ncc1c1ccc(NS(=O)(=O)c3c(F)cccc3F)c(F)c12,enzyme activity,inhibitor,radiometric,1 µM,remaining activity,108%
Nc1nc(Nc2ccccc2)sc1C(=O)c1c(F)cccc1F,enzyme activity,inhibitor,,10 µM,remaining activity,79%
